# Data taken from publication PMC5788574 (The Journal of comparative neurology, 2017).
# Experiments:
# [1] = ref Kimes et al., 2003; cited from earlier work
# α4β2* nAChRs [2] = test: Human brain [18F]Nifene PET, distribution volume ratio; type: in vivo; settings: for DVR ATR / DVR CB / DVR Frontal cortex / DVR LG / DVR OG / DVR Pit / DVR Red Nucleus / DVR SLF / DVR SN/VTA / DVR Thalamus: corpus callosum reference
# Outline: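 Eight healthy volunteers (4 male, 4 female), 21–69 years. Bolus of about 185 MBq radiotracer, then 90 min dynamic 3-D acquisition on an HR+ scanner. Frames were […], reconstructed by filtered back projection with a 4 mm Gaussian filter. FreeSurfer regions came from coregistered 3 T MRI. Parametric DVR images were made by MRTM2 with corpus callosum as reference.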
# [3] = after intravenous administration; ref Kant et al., 2011; cited from earlier work
# α4β2* nAChRs [4] = test: [18F]Nifene PET across species; type: in vivo; settings: all species (mice, rats, monkeys, and humans)
# α4β2* nAChRs [5] = test: Rat brain [18F]Nifene PET/CT; type: in vivo; settings: rat PET
# Outline: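 Sprague-Dawley rats (250–400 g) were induced with 4% isoflurane and kept on 2.5% during the scan. A bolus of about 24 MBq radiotracer was followed by dynamic acquisition for up to 120 min, then CT for attenuation correction. Images were normalized to stereotaxic space via an MRI rat template. Time-activity curves came from atlas-guided VOIs without partial volume correction. Logan noninvasive DVR, with BPND = DVR−1.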
# [6] = Tolerability of [18F]Nifene in human PET subjects; type: in vivo; settings: 185 MBq, <0.10 μg per injection
# Outline: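 Healthy volunteers aged 21–69 (4 male, 4 female) studied under an FDA investigational new drug application. Each received a bolus of about 185 MBq radiotracer in sterile saline. Vital signs and laboratory results were assessed for adverse or clinically detectable pharmacologic effects.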
# α4β2* nAChRs [7] = test: Mouse brain [18F]Nifene PET/CT; type: in vivo; settings: mouse PET
# Outline: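 BALB/c mice (25–30 g) were induced with 4% isoflurane and kept on 2% during the scan. A bolus of about 9.25 MBq radiotracer was followed by dynamic acquisition for up to 120 min, then CT for attenuation correction. Images were coregistered to an MRI mouse template. Time-activity curves came from atlas-guided VOIs without partial volume correction. Logan noninvasive DVR, with BPND = DVR−1.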
# α4β2* nAChRs [8] = test: Rhesus monkey brain [18F]Nifene PET; type: in vivo, rhesus monkey (Macaca mulatta)
# Outline: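 Rhesus monkeys (8–10 kg) had ketamine/xylazine IM, or ketamine/atropine IM plus 1–2% isoflurane. A bolus of about 48–111 MBq radiotracer was followed by at least 120 min acquisition on an HR+ or microPET scanner. Data were binned into 23 frames and reconstructed by filtered back projection. Circular ROIs on cerebellum, thalamus, lateral geniculate and cortex gave time-activity curves and BPND.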
# [9] = partial agonist; ref Niaura, Jones, & Kirkpatrick, 2006; cited from earlier work
# [10] = human PET, females Avg±SD (4 subjects)
# [11] = human PET, males Avg±SD (4 subjects)
# [12] = human PET, males Avg±SD (4 subjects), listed as 18F-Nifene
smiles,measurement,setting,value
"Fc1ncccc1OC[C@@H]1CCN1 [[^18F]2-FA-85380, 2-fluoro-3-(2(S)-azetidinylmethoxy)pyridine]",Dose with no adverse effects,[1],up to 10 pmol/kg
"[18F]c1ncccc1OC[C@@H]1C=CCN1 [[^18F]Nifene, 2-[18F]fluoro-3-[2-((S)-3-pyrrolinyl)methoxy]pyridine]",Binding in habenula,α4β2* nAChRs [2]; human PET,low levels
same,Ratio of thalamus to corpus callosum,α4β2* nAChRs [2]; human PET,2.6
same,"DVR, anterior thalamic radiation (white matter)","α4β2* nAChRs [2]; human PET, all subjects",~ 1.6
same,"DVR, red nucleus","α4β2* nAChRs [2]; human PET, all subjects",1.6–1.7
same,"DVR, superior longitudinal fasciculus","α4β2* nAChRs [2]; human PET, all subjects",~ 1.5
same,DVR ATR,α4β2* nAChRs [2]; [10],1.67
same,DVR CB,α4β2* nAChRs [2]; [10],1.54 ± 0.25
same,DVR Frontal cortex,α4β2* nAChRs [2]; [10],1.38 ± 0.15
same,DVR LG,α4β2* nAChRs [2]; [10],2.46 ± 0.07
same,DVR OG,α4β2* nAChRs [2]; [10],1.41
same,DVR Pit,α4β2* nAChRs [2]; [10],1.57
same,DVR Red Nucleus,α4β2* nAChRs [2]; [10],1.73
same,DVR SLF,α4β2* nAChRs [2]; [10],1.55
same,DVR SN/VTA,α4β2* nAChRs [2]; [10],1.75 ± 0.09
same,DVR Thalamus,α4β2* nAChRs [2]; [10],2.58 ± 0.11
same,DVR ATR,α4β2* nAChRs [2]; [11],1.58
same,DVR CB,α4β2* nAChRs [2]; [11],1.42 ± 0.18
same,DVR Frontal cortex,α4β2* nAChRs [2]; [11],1.31 ± 0.11
same,DVR LG,α4β2* nAChRs [2]; [11],2.17 ± 0.08
same,DVR OG,α4β2* nAChRs [2]; [11],1.31
same,DVR Pit,α4β2* nAChRs [2]; [11],1.45
same,DVR Red Nucleus,α4β2* nAChRs [2]; [11],1.56
same,DVR SLF,α4β2* nAChRs [2]; [11],1.38
same,DVR SN/VTA,α4β2* nAChRs [2]; [11],1.60 ± 0.08
same,DVR Thalamus,α4β2* nAChRs [2]; [11],2.24 ± 0.10
same,DVR ATR,α4β2* nAChRs [2]; [12],1.58 ± 0.13
same,DVR OG,α4β2* nAChRs [2]; [12],1.31 ± 0.12
same,DVR Pit,α4β2* nAChRs [2]; [12],1.45 ± 0.22
same,DVR Red Nucleus,α4β2* nAChRs [2]; [12],1.56 ± 0.13
same,DVR SLF,α4β2* nAChRs [2]; [12],1.38 ± 0.15
same,DVR ATR,α4β2* nAChRs [2]; human one PET,1.68
same,DVR CB,α4β2* nAChRs [2]; human one PET,1.40
same,DVR Frontal cortex,α4β2* nAChRs [2]; human one PET,1.29
same,DVR LG,α4β2* nAChRs [2]; human one PET,2.17
same,DVR OG,α4β2* nAChRs [2]; human one PET,1.41
same,DVR Pit,α4β2* nAChRs [2]; human one PET,1.62
same,DVR Red Nucleus,α4β2* nAChRs [2]; human one PET,1.64
same,DVR SLF,α4β2* nAChRs [2]; human one PET,1.55
same,DVR SN/VTA,α4β2* nAChRs [2]; human one PET,1.53
same,DVR Thalamus,α4β2* nAChRs [2]; human one PET,2.25
same,DVR ATR,α4β2* nAChRs [2]; human seven PET,1.45
same,DVR CB,α4β2* nAChRs [2]; human seven PET,1.50
same,DVR Frontal cortex,α4β2* nAChRs [2]; human seven PET,1.34
same,DVR LG,α4β2* nAChRs [2]; human seven PET,2.17
same,DVR OG,α4β2* nAChRs [2]; human seven PET,1.33
same,DVR Pit,α4β2* nAChRs [2]; human seven PET,1.63
same,DVR Red Nucleus,α4β2* nAChRs [2]; human seven PET,1.37
same,DVR SLF,α4β2* nAChRs [2]; human seven PET,1.18
same,DVR SN/VTA,α4β2* nAChRs [2]; human seven PET,1.68
same,DVR Thalamus,α4β2* nAChRs [2]; human seven PET,2.13
same,DVR ATR,α4β2* nAChRs [2]; human three PET,1.47
same,DVR CB,α4β2* nAChRs [2]; human three PET,1.18
same,DVR Frontal cortex,α4β2* nAChRs [2]; human three PET,1.17
same,DVR LG,α4β2* nAChRs [2]; human three PET,2.08
same,DVR OG,α4β2* nAChRs [2]; human three PET,1.14
same,DVR Pit,α4β2* nAChRs [2]; human three PET,1.17
same,DVR Red Nucleus,α4β2* nAChRs [2]; human three PET,1.56
same,DVR SLF,α4β2* nAChRs [2]; human three PET,1.36
same,DVR SN/VTA,α4β2* nAChRs [2]; human three PET,1.55
same,DVR Thalamus,α4β2* nAChRs [2]; human three PET,2.22
same,DVR ATR,α4β2* nAChRs [2]; human two PET,1.69
same,DVR CB,α4β2* nAChRs [2]; human two PET,1.61
same,DVR Frontal cortex,α4β2* nAChRs [2]; human two PET,1.44
same,DVR LG,α4β2* nAChRs [2]; human two PET,2.26
same,DVR OG,α4β2* nAChRs [2]; human two PET,1.35
same,DVR Pit,α4β2* nAChRs [2]; human two PET,1.36
same,DVR Red Nucleus,α4β2* nAChRs [2]; human two PET,1.67
same,DVR SLF,α4β2* nAChRs [2]; human two PET,1.43
same,DVR SN/VTA,α4β2* nAChRs [2]; human two PET,1.66
same,DVR Thalamus,α4β2* nAChRs [2]; human two PET,2.37
same,Radioactive components in rat brain,[3],the only radioactive component
same,Thalamus reference region ratio,α4β2* nAChRs [4],> 2
same,Ratio of thalamus to cerebellum,α4β2* nAChRs [5],3.1
same,Tolerability in human subjects,[6],well tolerated in all the human subjects with no adverse side effects
same,Tolerability in human subjects,[6]; listed as [^18F] Nifene,well tolerated with no adverse effects
same,Ratio of thalamus to cerebellum,α4β2* nAChRs [7],2
same,Ratio of thalamus to cerebellum,α4β2* nAChRs [8],3.2
c1cnc2cc3c(cc2n1)[C@@H]1CNC[C@H]3C1 [varen-cline],in vivo efficacy compared to nicotine,[9],30–60%
